Measurements from ChEMBL document CHEMBL2390869, “Evolution of novel tricyclic CRTh2 receptor antagonists from a (E)-2-cyano-3-(1H-indol-3-yl)acrylamide scaffold” (Bioorg Med Chem Lett, 2013).
≈ marks a conversion by molar mass, not a printed value.

Assays:
[1] = target: T1, Prostaglandin D2 receptor 2 (Homo sapiens, UniProt Q9Y5Y4); experiment: Displacement of [3H]PGD2 from human CRTh2 receptor
T1 sequence (Q9Y5Y4 whole entry): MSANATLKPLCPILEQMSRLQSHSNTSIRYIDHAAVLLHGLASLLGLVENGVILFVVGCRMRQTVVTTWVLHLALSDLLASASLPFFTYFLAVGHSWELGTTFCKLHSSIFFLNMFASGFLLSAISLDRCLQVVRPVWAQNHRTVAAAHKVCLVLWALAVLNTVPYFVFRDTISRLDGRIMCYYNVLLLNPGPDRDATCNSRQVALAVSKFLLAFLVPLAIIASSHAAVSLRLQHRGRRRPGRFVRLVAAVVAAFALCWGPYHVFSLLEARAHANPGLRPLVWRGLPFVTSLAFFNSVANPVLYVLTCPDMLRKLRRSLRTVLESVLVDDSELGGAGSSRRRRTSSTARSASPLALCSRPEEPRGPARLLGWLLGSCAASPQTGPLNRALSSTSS
Summary of the method: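 Human CRTh2 binding assay run in assay buffer. IC50 reported as the mean of at least three experiments.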

[2] = Metabolic stability in human plasma assessed as compound remaining after 4 hrs; assay type: ADME, cell-free; conditions: read-out: Stability
Summary of the method: (§1)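 Compound incubated in rat and human plasma for up to 4 h. Unchanged parent quantified by LC–MS, reported as % parent remaining at 4 h plus elimination half-life.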

[3] = Intrinsic clearance in human liver microsomes assessed per mg of protein; assay type: ADME, Microsome; conditions: read-out: CLH
Summary of the method: (§2)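 Intrinsic clearance determined in human and rat liver microsomes (per mg protein) and in rat hepatocytes (per 10⁶ cells).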

[4] = Lipophilicity, log D of the compound at pH 7.4; assay type: physicochemical; conditions: buffer
[5] = Half life in human plasma; assay type: ADME, cell-free; summary of the method: as §1
[6] = target: T2, Prostaglandin E2 receptor EP1 subtype (Homo sapiens, UniProt P34995); experiment: Antagonist activity at human EP1 receptor assessed as inhibition of PGE2-induced Ca2+ mobilization by FLIPR assay; assay type: functional
T2 sequence (P34995 whole entry): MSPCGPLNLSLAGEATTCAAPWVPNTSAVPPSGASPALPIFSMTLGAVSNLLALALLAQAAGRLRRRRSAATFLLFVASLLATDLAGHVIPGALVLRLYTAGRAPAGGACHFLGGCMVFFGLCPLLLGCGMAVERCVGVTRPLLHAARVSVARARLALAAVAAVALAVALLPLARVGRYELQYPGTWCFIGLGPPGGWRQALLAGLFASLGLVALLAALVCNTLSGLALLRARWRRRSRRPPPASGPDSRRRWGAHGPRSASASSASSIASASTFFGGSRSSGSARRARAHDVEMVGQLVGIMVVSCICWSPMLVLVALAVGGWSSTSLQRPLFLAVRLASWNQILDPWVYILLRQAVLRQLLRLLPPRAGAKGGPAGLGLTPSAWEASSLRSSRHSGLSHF
Summary of the method: (§3)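 Antagonism measured as inhibition of agonist-induced Ca2+ mobilization by FLIPR: PGE2 as agonist for human EP1 and EP3, U46619 as agonist for human TP. Values are IC50.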

[7] = target: Cytochrome P450 3A4 (Homo sapiens, UniProt P08684); experiment: Inhibition of CYP3A4 (unknown origin); assay type: ADME
[8] = Stability in simulated intestinal fluid after 4 hrs by LC/MS analysis; assay type: physicochemical; conditions: read-out: Stability
Summary of the method: (§4)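 Compound incubated in simulated gastric fluid for 1 h or simulated intestinal fluid for 4 h. Unchanged parent recovered and measured by LC–MS, expressed as % parent.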

[9] = Solubility of the compound in buffer at pH 7; assay type: physicochemical
Summary of the method: (§5)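 Solubility measured in buffered aqueous solution at pH 4 and pH 7, and in water, where the final pH of the aqueous solution was 4.6.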

[10] = target: T3, Prostaglandin D2 receptor (Homo sapiens, UniProt Q13258); experiment: Inhibition of PGD2 binding to human DP1 receptor
T3 sequence (Q13258 whole entry): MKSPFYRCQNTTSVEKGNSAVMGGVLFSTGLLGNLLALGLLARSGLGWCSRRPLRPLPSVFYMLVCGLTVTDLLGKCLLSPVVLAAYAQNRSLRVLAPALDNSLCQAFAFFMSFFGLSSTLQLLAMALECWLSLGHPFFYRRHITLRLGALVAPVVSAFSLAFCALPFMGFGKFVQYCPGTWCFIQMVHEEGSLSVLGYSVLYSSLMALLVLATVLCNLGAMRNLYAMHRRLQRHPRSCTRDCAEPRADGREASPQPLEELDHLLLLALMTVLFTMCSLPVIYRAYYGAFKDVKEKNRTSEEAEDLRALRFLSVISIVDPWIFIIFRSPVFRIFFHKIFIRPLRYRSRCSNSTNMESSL

[11] = target: T4, Thromboxane A2 receptor (Homo sapiens, UniProt P21731); experiment: Antagonist activity at human TP2 receptor assessed as inhibition of U46619-induced Ca2+ mobilization by FLIPR assay; assay type: functional; summary of the method: as §3
T4 sequence (P21731 whole entry): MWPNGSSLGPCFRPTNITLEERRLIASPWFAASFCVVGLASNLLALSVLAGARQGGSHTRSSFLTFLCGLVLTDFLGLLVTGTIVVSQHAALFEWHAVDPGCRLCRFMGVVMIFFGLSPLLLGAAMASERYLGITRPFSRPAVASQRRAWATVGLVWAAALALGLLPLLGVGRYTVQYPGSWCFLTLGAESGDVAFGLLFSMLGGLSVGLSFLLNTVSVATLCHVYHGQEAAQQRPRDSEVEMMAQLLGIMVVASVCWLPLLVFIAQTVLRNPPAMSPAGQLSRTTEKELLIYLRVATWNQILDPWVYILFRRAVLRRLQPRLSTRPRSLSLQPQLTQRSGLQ

[12] = target: Cytochrome P450 2D6 (Homo sapiens, UniProt P10635); experiment: Inhibition of CYP2D6 (unknown origin); assay type: ADME
[13] = Intrinsic clearance in rat liver microsomes assessed per mg of protein; assay type: ADME, Microsome; conditions: read-out: CLH; summary of the method: as §2
[14] = Volume of distribution at steady state in Wistar rat at 10 mg/kg, po and 1 mg/kg, iv; assay type: ADME, organism-based; conditions: in vivo, read-out: Vdss
Summary of the method: (§6)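 Single doses given to three male Wistar rats per route: 10 mg/kg orally and 1 mg/kg intravenously, as a solution in 20% propyleneglycol/80% buffer. Plasma PK parameters were derived. CL, terminal T1/2 and Vss come from the intravenous arm. AUC0–last comes from the oral arm.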

[15] = AUC (0 to last) in Wistar rat at 10 mg/kg, po; assay type: ADME, organism-based; set-up: time 0 - last, dose 10 mg/kg, route oral; conditions: plasma; summary of the method: as §6
[16] = Oral bioavailability in Wistar rat at 10 mg/kg; assay type: ADME, organism-based; conditions: in vivo; summary of the method: as §6
[17] = Aqueous solubility of the compound in water at pH 4.6; assay type: physicochemical; summary of the method: as §5
[18] = Metabolic stability in rat plasma assessed as compound remaining after 4 hrs; assay type: ADME, cell-free; conditions: read-out: Stability; summary of the method: as §1
[19] = Clearance in Wistar rat at 10 mg/kg, po and 1 mg/kg, iv; assay type: ADME, organism-based; conditions: in vivo; summary of the method: as §6
[20] = Solubility of the compound in buffer at pH 4; assay type: physicochemical; summary of the method: as §5
[21] = Stability in simulated gastric fluid after 1hr by LC/MS analysis; assay type: physicochemical; conditions: read-out: Stability; summary of the method: as §4
[22] = target: Prostaglandin E2 receptor EP2 subtype (Homo sapiens, UniProt P43116); experiment: Inhibition of PGE2 binding to human EP2 receptor
[23] = target: T1, Prostaglandin D2 receptor 2; experiment: Displacement of [3H]PGD2 from human CRTh2 receptor in presence of human serum albumin
Summary of the method: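 Human CRTh2 binding assay run with 0.5% human serum albumin added to the assay buffer to mimic binding to blood proteins. IC50 is reported as the mean of at least three experiments.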

[24] = Terminal half life in Wistar rat at 10 mg/kg, po and 1 mg/kg, iv; assay type: ADME, organism-based; conditions: in vivo, read-out: beta t1/2 (converted); summary of the method: as §6
[25] = Intrinsic clearance in rat hepatocytes measured per 10^6 cells; assay type: ADME, cell-based, Hepatocyte; conditions: read-out: CLH; summary of the method: as §2
[26] = target: Prostaglandin E2 receptor EP4 subtype (Homo sapiens, UniProt P35408); experiment: Inhibition of PGE2 binding to human EP4 receptor
[27] = target: T5, Prostaglandin E2 receptor EP3 subtype (Homo sapiens, UniProt P43115); experiment: Antagonist activity at human EP3 receptor assessed as inhibition of PGE2-induced Ca2+ mobilization by FLIPR assay; assay type: functional; summary of the method: as §3
T5 sequence (P43115 whole entry): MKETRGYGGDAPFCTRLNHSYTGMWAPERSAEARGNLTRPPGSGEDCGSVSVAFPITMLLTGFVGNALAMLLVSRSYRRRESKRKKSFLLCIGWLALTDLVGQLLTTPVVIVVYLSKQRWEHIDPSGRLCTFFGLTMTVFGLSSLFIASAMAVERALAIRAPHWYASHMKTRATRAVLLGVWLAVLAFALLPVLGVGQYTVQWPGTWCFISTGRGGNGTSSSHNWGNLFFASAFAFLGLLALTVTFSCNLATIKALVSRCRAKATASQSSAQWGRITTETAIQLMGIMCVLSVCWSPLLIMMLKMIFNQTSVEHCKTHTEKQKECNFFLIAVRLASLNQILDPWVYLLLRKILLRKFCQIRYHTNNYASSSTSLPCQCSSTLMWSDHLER

[28] = Cmax in Wistar rat at 10 mg/kg, po and 1 mg/kg, iv; assay type: ADME, organism-based; conditions: in vivo; summary of the method: as §6
[29] = target: Cytochrome P450 2C9 (Homo sapiens, UniProt P11712); experiment: Inhibition of CYP2C9 (unknown origin); assay type: ADME
[30] = Half life in rat plasma; assay type: ADME, cell-free; summary of the method: as §1

Chain of Cytochrome P450 3A4 (P08684 whole entry): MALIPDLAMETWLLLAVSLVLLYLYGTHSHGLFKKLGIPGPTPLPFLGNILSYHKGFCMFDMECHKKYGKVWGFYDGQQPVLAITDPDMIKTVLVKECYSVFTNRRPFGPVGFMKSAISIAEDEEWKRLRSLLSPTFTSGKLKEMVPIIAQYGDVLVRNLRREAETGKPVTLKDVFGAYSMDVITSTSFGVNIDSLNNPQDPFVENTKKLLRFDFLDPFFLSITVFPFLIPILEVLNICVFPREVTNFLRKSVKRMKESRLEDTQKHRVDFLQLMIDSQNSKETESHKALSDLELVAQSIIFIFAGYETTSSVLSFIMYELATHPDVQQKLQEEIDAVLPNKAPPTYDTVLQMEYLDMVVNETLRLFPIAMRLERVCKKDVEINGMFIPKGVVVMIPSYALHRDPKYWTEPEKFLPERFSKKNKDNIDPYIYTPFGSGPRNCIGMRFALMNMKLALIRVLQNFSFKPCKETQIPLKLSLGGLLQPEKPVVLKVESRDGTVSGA
Chain of Prostaglandin E2 receptor EP4 subtype (P35408 whole entry): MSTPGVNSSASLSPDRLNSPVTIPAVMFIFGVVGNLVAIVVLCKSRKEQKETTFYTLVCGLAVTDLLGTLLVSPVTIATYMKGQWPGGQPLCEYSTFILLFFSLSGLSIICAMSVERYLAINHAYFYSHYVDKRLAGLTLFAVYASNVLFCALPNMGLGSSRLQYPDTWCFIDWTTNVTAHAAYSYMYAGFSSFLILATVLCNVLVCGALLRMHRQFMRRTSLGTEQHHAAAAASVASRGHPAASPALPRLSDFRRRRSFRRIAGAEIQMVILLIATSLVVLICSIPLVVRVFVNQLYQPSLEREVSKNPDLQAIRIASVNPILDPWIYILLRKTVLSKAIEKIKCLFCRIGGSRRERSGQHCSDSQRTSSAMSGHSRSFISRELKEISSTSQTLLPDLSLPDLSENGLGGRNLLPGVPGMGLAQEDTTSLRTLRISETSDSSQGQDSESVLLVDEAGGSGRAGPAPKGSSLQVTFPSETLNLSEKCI
Chain of Cytochrome P450 2D6 (P10635 whole entry): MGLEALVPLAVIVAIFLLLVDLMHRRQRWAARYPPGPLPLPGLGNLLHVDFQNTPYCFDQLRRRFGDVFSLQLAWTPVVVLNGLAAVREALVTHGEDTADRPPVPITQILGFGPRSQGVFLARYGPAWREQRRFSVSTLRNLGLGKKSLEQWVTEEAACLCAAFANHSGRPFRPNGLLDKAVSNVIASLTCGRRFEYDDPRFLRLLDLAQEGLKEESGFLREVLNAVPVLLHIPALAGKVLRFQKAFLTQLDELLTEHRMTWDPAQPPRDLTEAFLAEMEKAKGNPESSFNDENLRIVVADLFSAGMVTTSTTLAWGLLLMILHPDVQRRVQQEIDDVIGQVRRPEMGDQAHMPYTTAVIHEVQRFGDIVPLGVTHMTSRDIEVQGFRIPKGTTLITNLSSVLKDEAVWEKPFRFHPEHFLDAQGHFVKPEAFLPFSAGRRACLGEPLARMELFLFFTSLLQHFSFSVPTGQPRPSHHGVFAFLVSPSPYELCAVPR
Chain of Cytochrome P450 2C9 (P11712 whole entry): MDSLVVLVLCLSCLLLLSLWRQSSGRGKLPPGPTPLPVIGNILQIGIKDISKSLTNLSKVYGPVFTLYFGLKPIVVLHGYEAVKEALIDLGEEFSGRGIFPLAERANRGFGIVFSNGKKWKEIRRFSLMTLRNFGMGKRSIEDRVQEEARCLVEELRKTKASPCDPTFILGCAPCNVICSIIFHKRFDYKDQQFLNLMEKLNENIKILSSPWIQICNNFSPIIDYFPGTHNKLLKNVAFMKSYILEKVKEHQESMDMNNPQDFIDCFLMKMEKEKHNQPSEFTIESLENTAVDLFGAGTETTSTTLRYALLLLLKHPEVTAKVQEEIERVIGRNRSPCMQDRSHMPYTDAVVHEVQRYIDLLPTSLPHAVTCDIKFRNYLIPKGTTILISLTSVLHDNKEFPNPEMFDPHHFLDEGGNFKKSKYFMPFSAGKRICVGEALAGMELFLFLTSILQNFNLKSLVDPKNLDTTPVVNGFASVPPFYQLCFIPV
Chain of Prostaglandin E2 receptor EP2 subtype (P43116 whole entry): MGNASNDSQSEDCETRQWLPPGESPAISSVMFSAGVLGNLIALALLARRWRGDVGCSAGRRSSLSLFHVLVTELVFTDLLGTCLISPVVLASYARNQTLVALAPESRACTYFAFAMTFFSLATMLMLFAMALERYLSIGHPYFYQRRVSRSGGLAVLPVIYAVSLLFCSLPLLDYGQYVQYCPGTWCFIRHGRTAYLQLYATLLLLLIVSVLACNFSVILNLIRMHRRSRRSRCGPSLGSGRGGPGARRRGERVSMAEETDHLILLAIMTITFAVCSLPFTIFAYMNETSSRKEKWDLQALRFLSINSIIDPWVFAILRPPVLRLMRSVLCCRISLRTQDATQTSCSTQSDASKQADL

For `N#C/C(=C\c1cn(CC(=O)O)c2ccccc12)C(=O)N1CCCc2ccccc21`, the IC50 [1] was 0.014 µM, the remaining at 4 h [2] was 95% and the microsomal CLint [3] was 6 µL/min/mg. For the same compound, the logD [4] was -0.4, the half-life [5] was over 4 h and the IC50 [6] was over 10 µM. It also gave an IC50 [7] of over 10 µM, a remaining at 4 h [8] of 68% and a solubility [9] of 670 µg/mL (≈ 1740 µM). The IC50 [10] was 8.2 µM, the IC50 [11] was over 25 µM and the IC50 [12] was over 10 µM. The microsomal CLint [13] was 32 µL/min/mg, the Vd [14] was 0.7 L/kg and the AUC(0-t) [15] was 2200 ng·h/mL. It also gave a bioavailability [16] of 18%, a solubility [17] of 17 µg/mL (≈ 44.1 µM) and a remaining at 4 h [18] of 90%. It also gave a clearance [19] of 14 mL/min/kg, a solubility [20] of 7 µg/mL (≈ 18.2 µM) and a remaining at 1 h [21] of 93%. The IC50 [22] was over 10 µM, the IC50 [23] was 0.01 µM and the half-life [24] was 1 h. It also gave a hepatocyte CLint [25] of 11 µL/min/1e6 cells, an IC50 [26] of over 10 µM and an IC50 [27] of over 10 µM. For the same compound, the Cmax [28] was 213 ng/mL, the IC50 [29] was over 10 µM and the half-life [30] was over 4 h.
